Our source for the IC50 values is ChEMBL document CHEMBL1154229 (Bioorg Med Chem Lett, 2009).

In experiment [1] the target is Cytochrome P450 3A4 (Homo sapiens, UniProt P08684). Description: Inhibition of CYP3A4. It is filed as ADME.
The target in experiment [2] is T1, Bifunctional epoxide hydrolase 2 (Rattus norvegicus, UniProt P80299).
T1 sequence (P80299 whole entry): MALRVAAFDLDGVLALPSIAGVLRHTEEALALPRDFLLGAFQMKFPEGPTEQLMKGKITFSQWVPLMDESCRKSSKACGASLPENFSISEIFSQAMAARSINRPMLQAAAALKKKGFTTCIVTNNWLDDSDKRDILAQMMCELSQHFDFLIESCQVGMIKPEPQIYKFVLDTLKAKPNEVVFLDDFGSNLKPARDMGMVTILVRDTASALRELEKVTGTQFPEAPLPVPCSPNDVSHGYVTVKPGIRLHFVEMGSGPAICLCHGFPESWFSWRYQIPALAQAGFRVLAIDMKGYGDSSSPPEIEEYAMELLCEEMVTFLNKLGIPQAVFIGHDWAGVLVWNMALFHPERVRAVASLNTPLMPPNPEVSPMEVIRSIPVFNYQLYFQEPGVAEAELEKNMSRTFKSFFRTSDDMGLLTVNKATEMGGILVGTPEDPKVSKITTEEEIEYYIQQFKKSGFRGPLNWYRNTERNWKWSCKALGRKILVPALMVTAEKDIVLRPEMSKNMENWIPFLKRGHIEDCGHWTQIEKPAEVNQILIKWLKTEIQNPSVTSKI
The experiment in a line: Inhibition of rat soluble epoxide hydrolase.

The target of experiment [3] is Cytochrome P450 2D6 (Homo sapiens, UniProt P10635). The experiment in a line: Inhibition of CYP2D6. In kind it is ADME.
Experiment [4] concerns the target L-type calcium channel. Description: Inhibition of calcium channel diltiazem binding site.
The target of experiment [5] is T2, Bifunctional epoxide hydrolase 2 (Homo sapiens, UniProt P34913).
T2 sequence (P34913 whole entry): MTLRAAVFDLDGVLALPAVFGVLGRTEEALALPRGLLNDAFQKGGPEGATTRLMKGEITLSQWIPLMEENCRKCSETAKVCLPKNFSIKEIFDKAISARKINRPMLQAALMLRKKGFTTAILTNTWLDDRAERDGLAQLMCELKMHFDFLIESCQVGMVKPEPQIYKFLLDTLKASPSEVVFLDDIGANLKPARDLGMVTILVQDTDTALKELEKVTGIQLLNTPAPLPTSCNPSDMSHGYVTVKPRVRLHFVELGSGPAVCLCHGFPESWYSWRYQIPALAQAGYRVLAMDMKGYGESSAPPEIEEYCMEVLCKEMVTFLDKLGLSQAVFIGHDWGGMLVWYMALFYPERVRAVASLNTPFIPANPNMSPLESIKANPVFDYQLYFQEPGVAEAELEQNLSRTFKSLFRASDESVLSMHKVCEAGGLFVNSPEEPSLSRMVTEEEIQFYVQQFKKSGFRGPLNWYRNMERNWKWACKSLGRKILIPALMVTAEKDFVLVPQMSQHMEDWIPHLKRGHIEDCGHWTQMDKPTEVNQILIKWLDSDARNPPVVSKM
Description: Inhibition of human soluble epoxide hydrolase.

Experiment [6] has as its target T3, Epoxide hydrolase 1 (Homo sapiens, UniProt P07099).
T3 sequence (P07099 whole entry): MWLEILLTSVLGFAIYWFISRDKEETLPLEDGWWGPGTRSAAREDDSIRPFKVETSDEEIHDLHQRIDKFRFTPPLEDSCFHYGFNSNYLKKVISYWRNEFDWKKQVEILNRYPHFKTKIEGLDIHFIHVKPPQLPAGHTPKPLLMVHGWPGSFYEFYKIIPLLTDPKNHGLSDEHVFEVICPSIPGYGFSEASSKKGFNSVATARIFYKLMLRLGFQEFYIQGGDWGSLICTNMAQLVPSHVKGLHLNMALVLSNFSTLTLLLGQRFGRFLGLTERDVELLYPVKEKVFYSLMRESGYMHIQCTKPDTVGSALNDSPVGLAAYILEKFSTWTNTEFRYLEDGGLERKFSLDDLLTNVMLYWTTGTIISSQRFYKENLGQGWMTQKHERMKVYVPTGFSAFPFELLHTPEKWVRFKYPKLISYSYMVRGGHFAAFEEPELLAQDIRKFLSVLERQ
The experiment in a line: Inhibition of human microsomal epoxide hydrolase. In outline: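 Human mEH used as the counterscreen enzyme. Values come from one or two experiments, each in triplicate, with repeats within 20%.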

Experiment [7] addresses Cytochrome P450 2C9 (Homo sapiens, UniProt P11712). The experiment in a line: Inhibition of CYP2C9. It is filed as ADME.
The nature of experiment [8]: Inhibition of potassium channel IKr.
For experiment [9], the target named is Sodium channel protein type 5 subunit alpha (Homo sapiens, UniProt Q14524). Description: Inhibition of Nav1.5 channel.
Experiment [10] has as its target T2, Bifunctional epoxide hydrolase 2. The experiment in a line: Inhibition of human soluble epoxide hydrolase in HEK293 cells assessed as DHET production. In kind it is cell-based. An outline of the steps: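 Whole-cell 14,15-DHET production assay in HEK293 cells, run with or without 10% human serum. Values come from one or two experiments, each in triplicate, with repeats within 20%.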

A value given as a limit tells only on which side of the number the result lay.

Sodium channel protein type 5 subunit alpha, sequence (Q14524 whole entry): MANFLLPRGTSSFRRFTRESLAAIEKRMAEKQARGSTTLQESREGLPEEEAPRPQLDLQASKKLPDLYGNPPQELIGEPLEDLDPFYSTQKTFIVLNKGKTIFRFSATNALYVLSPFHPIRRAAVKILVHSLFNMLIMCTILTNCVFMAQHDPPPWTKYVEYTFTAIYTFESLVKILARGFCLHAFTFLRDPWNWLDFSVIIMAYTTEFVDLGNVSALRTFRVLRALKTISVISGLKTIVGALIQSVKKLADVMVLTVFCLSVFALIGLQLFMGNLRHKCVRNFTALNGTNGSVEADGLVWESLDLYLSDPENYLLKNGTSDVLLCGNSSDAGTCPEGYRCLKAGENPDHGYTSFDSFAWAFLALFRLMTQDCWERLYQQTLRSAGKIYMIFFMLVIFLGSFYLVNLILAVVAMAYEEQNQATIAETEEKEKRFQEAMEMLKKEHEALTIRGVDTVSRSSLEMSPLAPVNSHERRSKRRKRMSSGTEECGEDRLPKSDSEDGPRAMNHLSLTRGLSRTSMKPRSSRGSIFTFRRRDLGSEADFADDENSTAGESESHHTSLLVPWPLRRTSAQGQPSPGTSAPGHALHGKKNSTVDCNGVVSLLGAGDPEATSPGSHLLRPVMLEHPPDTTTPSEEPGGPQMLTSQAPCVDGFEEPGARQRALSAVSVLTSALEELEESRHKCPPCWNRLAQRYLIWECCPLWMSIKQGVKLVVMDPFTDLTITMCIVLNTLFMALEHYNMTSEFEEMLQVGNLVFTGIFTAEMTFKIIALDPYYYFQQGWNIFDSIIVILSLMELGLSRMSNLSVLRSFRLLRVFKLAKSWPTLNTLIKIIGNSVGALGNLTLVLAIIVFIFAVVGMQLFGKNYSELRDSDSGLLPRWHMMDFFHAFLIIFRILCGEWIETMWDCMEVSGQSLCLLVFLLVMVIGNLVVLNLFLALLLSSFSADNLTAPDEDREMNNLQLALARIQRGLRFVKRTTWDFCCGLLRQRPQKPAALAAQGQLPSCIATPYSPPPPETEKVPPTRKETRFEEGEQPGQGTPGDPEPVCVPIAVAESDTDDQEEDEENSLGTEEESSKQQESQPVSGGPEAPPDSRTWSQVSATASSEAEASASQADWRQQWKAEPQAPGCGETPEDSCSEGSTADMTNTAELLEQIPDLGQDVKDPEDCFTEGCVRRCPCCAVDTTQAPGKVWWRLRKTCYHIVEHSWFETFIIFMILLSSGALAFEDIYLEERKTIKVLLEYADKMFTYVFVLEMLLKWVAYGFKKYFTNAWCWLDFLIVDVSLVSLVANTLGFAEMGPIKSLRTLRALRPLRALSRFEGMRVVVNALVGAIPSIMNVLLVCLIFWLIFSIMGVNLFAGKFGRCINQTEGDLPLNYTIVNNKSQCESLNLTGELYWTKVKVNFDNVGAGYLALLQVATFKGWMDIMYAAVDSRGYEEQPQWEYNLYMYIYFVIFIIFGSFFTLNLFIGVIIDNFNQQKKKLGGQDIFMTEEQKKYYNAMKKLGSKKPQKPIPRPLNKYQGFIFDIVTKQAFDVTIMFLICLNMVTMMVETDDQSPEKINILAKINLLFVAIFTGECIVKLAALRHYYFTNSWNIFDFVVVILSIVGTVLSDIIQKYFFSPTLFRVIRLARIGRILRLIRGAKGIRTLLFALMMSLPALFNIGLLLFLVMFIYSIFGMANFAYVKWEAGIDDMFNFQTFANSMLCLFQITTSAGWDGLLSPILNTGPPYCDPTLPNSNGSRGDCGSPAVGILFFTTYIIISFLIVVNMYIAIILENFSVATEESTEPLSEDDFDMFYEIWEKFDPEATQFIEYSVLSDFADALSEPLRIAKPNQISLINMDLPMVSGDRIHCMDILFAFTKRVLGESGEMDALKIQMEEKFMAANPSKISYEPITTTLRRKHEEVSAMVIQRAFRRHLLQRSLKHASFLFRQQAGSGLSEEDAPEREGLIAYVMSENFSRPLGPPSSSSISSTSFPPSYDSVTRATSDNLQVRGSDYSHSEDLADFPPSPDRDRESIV
Cytochrome P450 2D6, sequence (P10635 whole entry): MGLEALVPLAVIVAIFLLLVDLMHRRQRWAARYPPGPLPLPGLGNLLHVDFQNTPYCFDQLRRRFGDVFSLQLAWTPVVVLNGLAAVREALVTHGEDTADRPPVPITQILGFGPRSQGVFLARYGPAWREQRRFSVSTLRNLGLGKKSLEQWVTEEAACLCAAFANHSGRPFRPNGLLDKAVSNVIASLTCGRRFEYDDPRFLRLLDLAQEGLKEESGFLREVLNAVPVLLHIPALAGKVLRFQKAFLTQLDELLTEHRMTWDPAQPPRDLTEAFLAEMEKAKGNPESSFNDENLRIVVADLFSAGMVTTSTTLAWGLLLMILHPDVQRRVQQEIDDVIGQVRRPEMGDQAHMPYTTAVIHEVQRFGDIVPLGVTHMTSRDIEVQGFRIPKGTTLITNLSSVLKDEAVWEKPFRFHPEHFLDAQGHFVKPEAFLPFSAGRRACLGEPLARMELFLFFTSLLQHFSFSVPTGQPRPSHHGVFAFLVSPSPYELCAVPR
Cytochrome P450 2C9, sequence (P11712 whole entry): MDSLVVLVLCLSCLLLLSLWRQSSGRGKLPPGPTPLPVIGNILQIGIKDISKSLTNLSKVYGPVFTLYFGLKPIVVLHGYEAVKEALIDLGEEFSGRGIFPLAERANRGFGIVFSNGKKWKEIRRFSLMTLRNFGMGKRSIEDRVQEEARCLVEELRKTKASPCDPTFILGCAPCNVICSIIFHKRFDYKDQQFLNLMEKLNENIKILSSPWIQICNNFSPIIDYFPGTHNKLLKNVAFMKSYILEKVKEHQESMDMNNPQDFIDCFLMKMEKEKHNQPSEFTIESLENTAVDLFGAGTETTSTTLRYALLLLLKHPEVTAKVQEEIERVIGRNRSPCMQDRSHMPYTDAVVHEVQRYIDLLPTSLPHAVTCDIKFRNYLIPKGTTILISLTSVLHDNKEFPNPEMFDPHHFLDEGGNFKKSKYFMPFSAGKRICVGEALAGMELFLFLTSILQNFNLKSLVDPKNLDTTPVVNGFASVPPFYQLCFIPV
Cytochrome P450 3A4, sequence (P08684 whole entry): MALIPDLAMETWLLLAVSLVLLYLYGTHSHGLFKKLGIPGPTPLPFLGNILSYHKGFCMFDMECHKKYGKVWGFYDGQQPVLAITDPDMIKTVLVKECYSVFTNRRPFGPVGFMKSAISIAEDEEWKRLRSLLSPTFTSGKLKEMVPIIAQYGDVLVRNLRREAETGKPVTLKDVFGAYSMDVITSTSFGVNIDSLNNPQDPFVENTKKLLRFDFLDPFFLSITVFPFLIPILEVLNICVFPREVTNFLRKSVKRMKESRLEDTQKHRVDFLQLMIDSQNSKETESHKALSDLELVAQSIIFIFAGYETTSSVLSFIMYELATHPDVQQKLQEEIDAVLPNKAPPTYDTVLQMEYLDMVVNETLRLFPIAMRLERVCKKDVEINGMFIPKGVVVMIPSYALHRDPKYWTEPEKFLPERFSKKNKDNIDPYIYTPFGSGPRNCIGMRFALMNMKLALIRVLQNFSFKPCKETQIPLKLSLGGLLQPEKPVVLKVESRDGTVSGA

Regarding `O=C(O)CCC1(c2cccc(C(F)(F)F)c2)CCCN(C(=O)Nc2ccc(Cl)cc2)C1` (stereo not drawn), the IC50 was greater than 10 µM in experiment [1]; 0.176 µM in experiment [2]; greater than 10 µM in [3]; greater than 30 µM in experiment [4]; 0.012 µM in [5]; greater than 100 µM in [6]. The values for the half-maximal inhibitory concentration (IC50) in experiment [7], in experiment [8] and in experiment [9] were greater than 10 µM, greater than 30 µM and greater than 10 µM, respectively.

Turning to `CC1(c2ccccc2)CCCN(C(=O)NCCCc2cccnc2)C1` (stereo not drawn), the IC50 in experiment [1] was less than 10 µM; in experiment [3], greater than 10 µM; in experiment [10] it was 0.008 µM; in experiment [5], 0.007 µM; in [6] it was 3 µM; in [7], greater than 10 µM. The same compound yielded an IC50 in experiment [8] of 5 µM.

With `CC1(c2ccccc2)CCCN(C(=O)Nc2noc3ccccc23)C1` (stereo not drawn), the half-maximal inhibitory concentration (IC50) in experiment [1] was greater than 10 µM; in [2] it was 0.207 µM; in experiment [3], greater than 10 µM; in experiment [4] it was 19 µM; in [7], less than 10 µM; in experiment [8] it was 18 µM. Besides, the 50% inhibitory concentration (IC50) in experiment [9] was less than 10 µM.

Consider `CNC(=O)CCC1(c2ccccc2)CCCN(C(=O)Nc2ccc(Cl)cc2)C1` (stereo not drawn), for which the IC50 was 10 µM in experiment [1]; 0.032 µM in experiment [2]; greater than 10 µM in experiment [3]; 4 µM in experiment [4]; less than 0.001 µM in [10]; greater than 100 µM in [6]. Besides, the IC50 in experiment [7] was 10 µM; in [8] it was 8 µM; in experiment [9] it was greater than 10 µM.

As to `O=C(CCC1(c2ccccc2)CCCN(C(=O)Nc2ccc(Cl)cc2)C1)N1CCOCC1` (stereo not drawn), the IC50 in experiment [1] was greater than 10 µM; in experiment [2], 0.1 µM; in experiment [3], greater than 10 µM; in experiment [4] it was 26 µM; in experiment [10], less than 0.001 µM; in experiment [5], 0.008 µM. Further, the values for the IC50 in experiment [7], in experiment [8] and in experiment [9] were greater than 10 µM, 29 µM and greater than 10 µM, respectively.

Turning to `CC1(c2ccccc2)CCCN(C(=O)NCCc2ccc3nccnc3c2)C1` (stereo not drawn), the IC50 in experiment [1] is less than 10 µM; in experiment [2] it was 0.019 µM; in experiment [3] it was 10 µM; in [10] it was 0.003 µM; in experiment [6] it was greater than 100 µM; in [7], less than 10 µM. Further, in [8], the concentration for half-maximal inhibition (IC50) turned out to be 9 µM.

In the case of `CCN(CC)C(=O)CCC1(c2ccccc2)CCCN(C(=O)Nc2ccc(Cl)cc2)C1` (stereo not drawn), the IC50 in experiment [1] is less than 10 µM; in experiment [2], 0.031 µM; in [3], greater than 10 µM; in experiment [4], 1 µM; in experiment [5], 0.003 µM; in [7], greater than 10 µM. The half-inhibitory concentration (IC50) was 6 µM in [8] and greater than 10 µM in experiment [9].

In the case of `O=C(O)CCC1(c2cccnc2)CCCN(C(=O)Nc2ccc(Cl)cc2)C1` (stereo not drawn), the IC50 in experiment [1] was greater than 10 µM; in experiment [2], 0.331 µM; in experiment [3], greater than 10 µM; in experiment [4], greater than 30 µM; in experiment [5], 0.028 µM; in [7], greater than 10 µM. In addition, the IC50 in experiment [8] is greater than 30 µM; in experiment [9], greater than 10 µM.

Regarding `O=C(O)CCC1(c2ccccn2)CCCN(C(=O)Nc2ccc(Cl)cc2)C1` (stereo not drawn), the IC50 in [1] is greater than 10 µM; in [2] it was 0.29 µM; in experiment [3], greater than 10 µM; in [4], greater than 30 µM; in experiment [5], 0.019 µM; in [7], greater than 10 µM. Moreover, the IC50 was greater than 30 µM in experiment [8] and greater than 10 µM in [9].

Take `CC1(c2ccccc2)CCCN(C(=O)Nc2ccncc2)C1` (stereo not drawn): the IC50 in experiment [1] is less than 10 µM; in experiment [2], 0.349 µM; in experiment [3], greater than 10 µM; in [4], 15 µM; in experiment [5], 0.55 µM; in experiment [6] it was greater than 100 µM. For the same compound, the IC50 is greater than 10 µM in experiment [7], 5 µM in experiment [8] and greater than 10 µM in experiment [9].

With `O=C(CCC1(c2ccccc2)CCCN(C(=O)Nc2ccc(Cl)cc2)C1)Nc1nn[nH]n1` (stereo not drawn), the half-inhibitory concentration (IC50) in experiment [1] was greater than 10 µM; in experiment [2], 0.034 µM; in experiment [3], greater than 10 µM; in experiment [10], 0.0014 µM; in [5], 0.0014 µM; in experiment [6] it was greater than 100 µM. The values for the IC50 in [7] and in [8] were greater than 10 µM and 27 µM, respectively.

Turning to `CC1(c2ccccc2)CCCN(C(=O)NCc2ccc(-c3cccc(Cl)c3)cc2)C1` (stereo not drawn), the IC50 in experiment [1] was less than 10 µM; in [2], 0.007 µM; in experiment [5], 0.014 µM; in [6], 22 µM; in [8], 2 µM.

On to `CC1(c2ccccc2)CCCN(C(=O)Nc2ccc(-c3ccccc3)cc2)C1` (stereo not drawn), for which the half-inhibitory concentration (IC50) in experiment [1] was greater than 10 µM; in [2], 0.006 µM; in experiment [3], greater than 10 µM; in experiment [4], 0.9 µM; in experiment [5], 0.007 µM; in [7] it was less than 10 µM. For the same compound, the figures for the IC50 in experiment [8] and in [9] were 21 µM and less than 10 µM, respectively.

For the compound `O=C(O)CCC1(c2ccc(-c3ccccc3)cc2)CCCN(C(=O)Nc2ccc(OC(F)(F)F)cc2)C1` (stereo not drawn), the concentration for half-maximal inhibition (IC50) was greater than 10 µM in experiment [1]; 0.413 µM in experiment [2]; greater than 10 µM in experiment [3]; greater than 30 µM in experiment [4]; less than 0.001 µM in [10]; less than 10 µM in experiment [7]. In addition, the IC50 in experiment [8] was 21 µM; in [9], less than 10 µM.

In the case of `COC(=O)CCC1(c2ccccc2)CCCN(C(=O)Nc2ccc(Cl)cc2)C1` (stereo not drawn), the IC50 is 0.003 µM in experiment [2] and less than 0.001 µM in experiment [5].

As for `N#CCCC1(c2ccccc2)CCCN(C(=O)Nc2ccc(Cl)cc2)C1` (stereo not drawn), the IC50 in experiment [1] is greater than 10 µM; in experiment [2], 0.016 µM; in [3] it was greater than 10 µM; in experiment [4], 7 µM; in [10] it was less than 0.001 µM; in experiment [6] it was greater than 100 µM. Further, the IC50 is greater than 10 µM in experiment [7], 10 µM in experiment [8] and greater than 10 µM in [9].

Take `O=C(O)CCCC1(c2ccccc2)CCCN(C(=O)Nc2ccc(Cl)cc2)C1` (stereo not drawn): the IC50 is greater than 10 µM in experiment [1]; 0.176 µM in experiment [2]; greater than 10 µM in experiment [3]; greater than 30 µM in experiment [4]; 0.006 µM in experiment [10]; greater than 100 µM in experiment [6]. Further, the values for the IC50 in experiment [7], in experiment [8] and in [9] were greater than 10 µM, greater than 30 µM and greater than 10 µM, respectively.

Consider `CC1(c2ccccc2)CCCN(C(=O)NCc2ccc(-c3ccccc3C(F)(F)F)cc2)C1` (stereo not drawn), for which the IC50 in experiment [1] was less than 10 µM; in experiment [2] it was 0.011 µM; in experiment [3], greater than 10 µM; in experiment [4], 0.7 µM; in [5], 0.008 µM; in experiment [6] it was greater than 100 µM. Besides, the values for the IC50 in experiment [7], in experiment [8] and in experiment [9] were less than 10 µM, 0.2 µM and greater than 1 µM, respectively.

In the case of `O=C(O)CCC1(c2ccncc2)CCCN(C(=O)Nc2ccc(Cl)cc2)C1` (stereo not drawn), the IC50 in experiment [1] is greater than 10 µM; in experiment [2], 0.467 µM; in experiment [3] it was greater than 10 µM; in [4] it was greater than 30 µM; in experiment [5], 0.03 µM; in [6], greater than 100 µM. In addition, the IC50 is 10 µM in [7], greater than 30 µM in experiment [8] and greater than 10 µM in [9].
